# Assay results from different studies.
# Lines come from different studies, so protocols differ.
# Target: Casein kinase I isoform gamma-3 (CSNK1G3, Homo sapiens, UniProt Q9Y6M4)
Compound,test,conditions,remaining binding [%]
O=C(NCCCN1CCOCC1)c1ccc(Nc2nccc(-c3cc4ccccc4s3)n2)cc1,"binding, competition with immobilised ligand",1 µM,88
CS(=O)(=O)N1CCCC(NC(=O)[C@H](CCC2CCCCC2)NC(=O)c2ccc(CNc3ncnc4c3nnn4-c3ccccc3)cc2)C1 (some centres unmarked),"cell-free assay, competition with immobilised ligand",0.1 µM,100
CN(C)c1nccc(-c2cnn3ncccc23)n1,binding,1 µM,82
Cc1cnc(Nc2ccc(C(=O)N3CCC(N4CCCC4)CC3)cc2)nc1-c1cc2ccccc2s1,"binding, competition with immobilised ligand",1 µM,100
O=C(NCC1CCOCC1)c1n[nH]cc1NC(=O)c1c(F)cccc1F,"binding, competition with immobilised ligand",1 µM,78
CCN1CCN(Cc2ccc(C(=O)Nc3ccc(C)c(Oc4ccc5c(c4)CC(=O)N5)c3)cc2C(F)(F)F)CC1,"binding, competition with immobilised ligand",1 µM,100
N[C@@H]1CCN(c2nccc(-c3cnn4ncccc34)n2)C1,binding,1 µM,100
O=C(O)[C@H]1[C@H](Cn2nnc3ccccc3c2=O)CC[C@@H]1C(=O)c1ccc(OCCC2CCOCC2)cc1,"cell-free assay, competition with immobilised ligand",1 µM,100
C[C@@H]1CCN(c2nccc(-c3cnn4ncccc34)n2)C1,binding,1 µM,65
Cc1nc(N2CC[C@@H](O)C2)ncc1-c1cc(C(F)(F)F)cc2[nH]ncc12,"cell-free assay, competition with immobilised ligand",1 µM,74
CN(C)c1nccc(-c2cnc3ncccn23)n1,binding,1 µM,70
CN(C)CC#Cc1ccc(OCCCc2sc(N3CCc4cccc(C(=O)Nc5nc6ccccc6s5)c4C3)nc2C(=O)O)c(F)c1,"cell-free assay, competition with immobilised ligand",1 µM,100
Nc1ncc2c(n1)-c1c([nH]c3ccc(C#CC4CC4)cc13)CCCC2,"binding, competition with immobilised ligand",1 µM,93
CN(C)c1ncc(F)c(-c2cnn3ncccc23)n1,binding,1 µM,100
O=C(NCc1ncc(C(F)(F)F)cc1Cl)c1ccc2c(c1)C1(CCS(=O)(=O)CC1)[C@H](C1CC1)N2S(=O)(=O)c1ccc(F)cc1,"cell-free assay, competition with immobilised ligand",1 µM,100
O=C(c1ccc(Nc2nccc(-c3cc4ccccc4s3)n2)cc1)N1CCC(N2CCCC2)CC1,"binding, competition with immobilised ligand",1 µM,100
O=C1NC(c2ccccn2)Sc2ccccc21 (centres unmarked),"cell-free assay, competition with immobilised ligand",1 µM,100
COc1ncc2cc3ccccc3nc2c1C#N,"cell-free assay, competition with immobilised ligand",5 µM,96
Cc1cnn2ncc(-c3ccnc(N(C)C)n3)c2c1,binding,1 µM,82
COc1cnc(Nc2cccc(S(N)(=O)=O)c2)nc1N1CCN(c2ccccc2)CC1,"binding, competition with immobilised ligand",1 µM,100
